Series [1] has as its system Staphylococcus aureus. As to the kind of experiment: Antibacterial activity against Staphylococcus aureus MRSA198 clinical isolate-1 measured after 18 to 20 hrs by microbroth dilution method. Type of series: functional. To be noted: MRSA198 isolate-1. Background: In broth dilution the organism is exposed to a series of concentrations in liquid medium.
Series [2] is described as follows: Cytotoxicity against mouse RAW264.7 cells assessed as growth inhibition at 50 ug/mL after 120 hrs by MTT assay relative to control. The format is cell-based. Particulars: read-out: GI. The method, boiled down: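 RAW 264.7 mouse macrophages were seeded at 25,000 cells/well and left to attach overnight. Compound in DMSO was added from a 200× concentrate, in duplicate wells, to a 50 μg/mL test level; DMSO served as control. Exposure 120 h at 37°C in 5% CO₂. MTT (4 mg/mL in PBS) was added for 4 h, formazan dissolved in DMSO, and absorbance read at 560 nm. Viability expressed as % of untreated cells, mean ± SE of at least three independent experiments.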
(Formazan colour is commonly taken as a measure of viable cells.)

Another series has as its system Aspergillus niger. Put plainly: Antifungal activity against Aspergillus niger ATCC 439 measured after 72 hrs by agar dilution method. The format is functional. Particulars: ATCC 439, 72 h. The method, boiled down: (§1)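 Agar dilution on Sabouraud dextrose agar, with compounds at […] to 0.78 μM in twofold steps. Fungal suspensions at 10 CFU/mL as printed were applied to the compound-containing plates. Incubation at 35°C; MIC read after 72 h. Three experiments.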

The test system of a further series is Escherichia coli. As to the kind of experiment: Antibacterial activity against Escherichia coli ATCC 25922 measured after 18 to 20 hrs by microbroth dilution method. The format is functional. The method, boiled down: (§2)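 Inoculum from a 4–6-h broth adjusted to 0.5 McFarland, final 5 × 10⁵ CFU/mL. Incubation at 35°C for 18–20 h. MIC taken as the lowest concentration giving complete inhibition of visible growth; three experiments.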

The test system of series [3] is Staphylococcus aureus. As to the kind of experiment: Antibacterial activity against Staphylococcus aureus MRSA198 clinical isolate-3 measured after 18 to 20 hrs by microbroth dilution method. To be noted: MRSA198 isolate-3. The format is functional.
The subject of series [4] is Staphylococcus aureus. Put plainly: Antibacterial activity against Staphylococcus aureus MRSA198 clinical isolate-2 measured after 18 to 20 hrs by microbroth dilution method. The format is functional. Particulars: MRSA198 isolate-2.
Series [5] concerns Staphylococcus aureus. As to the kind of experiment: Antibacterial activity against Staphylococcus aureus ATCC 11632 after 18 to 20 hrs by microbroth dilution method. Type of series: functional. The method, boiled down: as §2
The test system of series [6] is Staphylococcus epidermidis. Put plainly: Antibacterial activity against Staphylococcus epidermidis ATCC 12228 after 18 to 20 hrs by microbroth dilution method. The format is functional. The method, boiled down: as §2
In another series the test system is Aspergillus flavus. Put plainly: Antifungal activity against Aspergillus flavus ATCC 204304 measured after 72 hrs by agar dilution method. The format is functional. Particulars: ATCC 204304, 72 h. In short, it runs like this:
as §1

In another series the test system is Pseudomonas aeruginosa. Put plainly: Antibacterial activity against Pseudomonas aeruginosa […] measured after 18 to 20 hrs by microbroth dilution method. Type of series: functional. In short, it runs like this: as §2
The next series deals with Saccharomyces cerevisiae. Put plainly: Antifungal activity against Saccharomyces cerevisiae SH 20 after 72 hrs by agar dilution method. To be noted: SH 20, 72 h. The format is functional. In short, it runs like this:
as §1
A general note: In agar dilution the substance is mixed into plates at graded concentrations.

The test system of a further series is Candida albicans. As to the kind of experiment: Antifungal activity against Candida albicans ATCC 7754 after 72 hrs by agar dilution method. Type of series: functional. Particulars: ATCC 7754, 72 h. In short, it runs like this:
as §1

The next series deals with Klebsiella pneumoniae. As to the kind of experiment: Antibacterial activity against measured after Klebsiella pneumoniae ATCC 4352 measured after 18 to 20 hrs by microbroth dilution method. Type of series: functional. In short, it runs like this:
as §2

The next series has as its system Salmonella typhimurium. Put plainly: Antibacterial activity against Salmonella typhimurium ATCC 14028 measured after 18 to 20 hrs by microbroth dilution method. The format is functional, Salmonella enterica subsp. enterica serovar Typhimurium. Particulars: Salmonella enterica. The method, boiled down: as §2
The test system of another series is Bacillus subtilis. As to the kind of experiment: Antibacterial activity against Bacillus subtilis ATCC 11774 after 18 to 20 hrs by microbroth dilution method. Type of series: functional. In short, it runs like this: as §2

Molecules are shown by their SMILES. Converted amounts (≈) assume the structure as drawn.

The term MIC denotes the lowest concentration that inhibits growth of the organism. A high value points to a less susceptible organism. For the molecule `CC(=O)OC[C@H]1O[C@@H](n2cc(COc3ccc4c(c3)OC(N)=C(C#N)C4c3cccc(Cl)c3)nn2)[C@H](OC(C)=O)[C@@H](OC(C)=O)[C@@H]1OC(C)=O` (stereo partly drawn), the MIC against Staphylococcus aureus [1] stood at 3.12 µM (≈ 2.22 µg/mL); against Aspergillus niger, 12.5 µM (≈ 8.88 µg/mL); in the series on Escherichia coli, 6.25 µM (≈ 4.44 µg/mL); in the series on Staphylococcus aureus [3] it was 1.56 µM (≈ 1.11 µg/mL); against Staphylococcus aureus [4] it was 6.25 µM (≈ 4.44 µg/mL); against Staphylococcus aureus [5], 1.56 µM (≈ 1.11 µg/mL). For the same molecule, the MIC was determined as 12.5 µM (≈ 8.88 µg/mL) in series [6]; 200 µM (≈ 142 µg/mL) against Aspergillus flavus; 25 µM (≈ 17.8 µg/mL) with Pseudomonas aeruginosa; 3.12 µM (≈ 2.22 µg/mL) in the series with Saccharomyces cerevisiae; 12.5 µM (≈ 8.88 µg/mL) against Candida albicans; 3.12 µM (≈ 2.22 µg/mL) against Klebsiella pneumoniae. In addition, the MIC in the series on Salmonella typhimurium and in the series on Bacillus subtilis was 6.25 µM (≈ 4.44 µg/mL) throughout. Also, the inhibition at 120 h, 50 ug/mL in series [2] turned out to be 17.2%.
`COc1cc(OC)cc(C2C(C#N)=C(N)Oc3cc(OCc4cn([C@@H]5O[C@H](COC(C)=O)[C@@H](OC(C)=O)[C@H](OC(C)=O)[C@H]5OC(C)=O)nn4)ccc32)c1` (stereo partly drawn): the MIC against Staphylococcus aureus [1] worked out at 400 µM (≈ 294 µg/mL); with Aspergillus niger, 100 µM (≈ 73.6 µg/mL); in the series with Escherichia coli, 100 µM (≈ 73.6 µg/mL); against Staphylococcus aureus [3] it was 200 µM (≈ 147 µg/mL); against Staphylococcus aureus [4], 400 µM (≈ 294 µg/mL); with Staphylococcus aureus [5], 100 µM (≈ 73.6 µg/mL). For the same molecule, the MIC in series [6] worked out at 3.12 µM (≈ 2.3 µg/mL); against Aspergillus flavus, 50 µM (≈ 36.8 µg/mL); in the series with Saccharomyces cerevisiae it was 6.25 µM (≈ 4.6 µg/mL); in the series with Candida albicans it was 25 µM (≈ 18.4 µg/mL); in the series on Klebsiella pneumoniae, 100 µM (≈ 73.6 µg/mL); against Salmonella typhimurium, 50 µM (≈ 36.8 µg/mL). Moreover, the MIC against Bacillus subtilis turned out to be 50 µM (≈ 36.8 µg/mL). Moreover, the inhibition at 120 h, 50 ug/mL in [2] amounted to 19.5%.
As to `CC(=O)OC[C@H]1O[C@@H](n2cc(COc3ccc4c(c3)OC(N)=C(C#N)C4c3ccccc3)nn2)[C@H](OC(C)=O)[C@@H](OC(C)=O)[C@@H]1OC(C)=O` (stereo partly drawn), the MIC was 400 µM (≈ 270 µg/mL) against Staphylococcus aureus [1]; 6.25 µM (≈ 4.22 µg/mL) in the series with Aspergillus niger; 400 µM (≈ 270 µg/mL) in the series with Escherichia coli; 200 µM (≈ 135 µg/mL) against Staphylococcus aureus [3]; 400 µM (≈ 270 µg/mL) against Staphylococcus aureus [4]; 200 µM (≈ 135 µg/mL) with Staphylococcus aureus [5]. Besides, the MIC came to 25 µM (≈ 16.9 µg/mL) in series [6]; 100 µM (≈ 67.6 µg/mL) against Aspergillus flavus; 200 µM (≈ 135 µg/mL) against Pseudomonas aeruginosa; 12.5 µM (≈ 8.45 µg/mL) with Saccharomyces cerevisiae; 100 µM (≈ 67.6 µg/mL) in the series with Candida albicans; 400 µM (≈ 270 µg/mL) in the series on Klebsiella pneumoniae. Moreover, the MIC with Salmonella typhimurium is 3.12 µM (≈ 2.11 µg/mL); with Bacillus subtilis it was 400 µM (≈ 270 µg/mL). The inhibition at 120 h, 50 ug/mL in [2] was found to be 22.9%.
Regarding `CC(=O)OC[C@H]1O[C@@H](n2cc(COc3ccc4c(c3)OC(N)=C(C#N)C4c3ccccc3[N+](=O)[O-])nn2)[C@H](OC(C)=O)[C@@H](OC(C)=O)[C@@H]1OC(C)=O` (stereo partly drawn), the MIC in the series with Staphylococcus aureus [1] stood at 6.25 µM (≈ 4.5 µg/mL); against Aspergillus niger it was 400 µM (≈ 288 µg/mL); in the series on Escherichia coli it was 50 µM (≈ 36 µg/mL); in the series with Staphylococcus aureus [3], 3.12 µM (≈ 2.25 µg/mL); against Staphylococcus aureus [4], 1.56 µM (≈ 1.12 µg/mL); with Staphylococcus aureus [5], 6.25 µM (≈ 4.5 µg/mL). Further, the MIC in series [6] was 12.5 µM (≈ 9.01 µg/mL); against Aspergillus flavus, 6.25 µM (≈ 4.5 µg/mL); in the series with Pseudomonas aeruginosa, 400 µM (≈ 288 µg/mL); in the series on Candida albicans it was 50 µM (≈ 36 µg/mL); with Klebsiella pneumoniae, 400 µM (≈ 288 µg/mL); with Bacillus subtilis, 100 µM (≈ 72.1 µg/mL). Further, the inhibition at 120 h, 50 ug/mL in [2] stood at 15.4%.
On to `COc1ccccc1C1C(C#N)=C(N)Oc2cc(OCc3cn([C@@H]4O[C@H](COC(C)=O)[C@@H](OC(C)=O)[C@H](OC(C)=O)[C@H]4OC(C)=O)nn3)ccc21` (stereo partly drawn), for which the MIC worked out at 400 µM (≈ 282 µg/mL) against Staphylococcus aureus [1]; 1.56 µM (≈ 1.1 µg/mL) in the series on Aspergillus niger; 400 µM (≈ 282 µg/mL) in the series on Escherichia coli; 200 µM (≈ 141 µg/mL) in the series on Staphylococcus aureus [3]; 400 µM (≈ 282 µg/mL) against Staphylococcus aureus [4]; 50 µM (≈ 35.3 µg/mL) against Staphylococcus aureus [5]. Besides, the MIC in [6] is 6.25 µM (≈ 4.41 µg/mL); in the series on Aspergillus flavus it was 400 µM (≈ 282 µg/mL); against Pseudomonas aeruginosa, 3.12 µM (≈ 2.2 µg/mL); in the series on Saccharomyces cerevisiae, 100 µM (≈ 70.6 µg/mL); against Candida albicans it was 200 µM (≈ 141 µg/mL); in the series on Klebsiella pneumoniae, 3.12 µM (≈ 2.2 µg/mL). In the series with Salmonella typhimurium, this molecule came in with an MIC of 6.25 µM (≈ 4.41 µg/mL). In series [2], the inhibition at 120 h, 50 ug/mL amounted to 22.1%.
As to `COc1ccc(C2C(C#N)=C(N)Oc3cc(OCc4cn([C@@H]5O[C@H](COC(C)=O)[C@@H](OC(C)=O)[C@H](OC(C)=O)[C@H]5OC(C)=O)nn4)ccc32)c(OC)c1` (stereo partly drawn), the minimal inhibitory concentration (MIC) against Staphylococcus aureus [1] turned out to be 1.56 µM (≈ 1.15 µg/mL); in the series on Aspergillus niger, 400 µM (≈ 294 µg/mL); with Staphylococcus aureus [3] it was 6.25 µM (≈ 4.6 µg/mL); in the series on Staphylococcus aureus [4], 1.56 µM (≈ 1.15 µg/mL); in the series on Staphylococcus aureus [5] it was 1.56 µM (≈ 1.15 µg/mL); in series [6] it was 25 µM (≈ 18.4 µg/mL). Also, the minimal inhibitory concentration (MIC) with Saccharomyces cerevisiae was 50 µM (≈ 36.8 µg/mL); with Candida albicans, 12.5 µM (≈ 9.2 µg/mL); in the series with Klebsiella pneumoniae, 12.5 µM (≈ 9.2 µg/mL); in the series with Salmonella typhimurium it was 50 µM (≈ 36.8 µg/mL); in the series on Bacillus subtilis, 50 µM (≈ 36.8 µg/mL). Further, in series [2], the inhibition at 120 h, 50 ug/mL stood at 12.4%.

(Values after ChEMBL document CHEMBL4390647, “Efficient click chemistry towards novel 1H-1,2,3-triazole-tethered 4H-chromene-d-glucose conjugates: Design, synthesis and evaluation of in vitro antibacterial, MRSA and antifungal activities” (Eur J Med Chem, 2019).)
